How the values were obtained:
Type in all cases: functional
[1] = system: MDA-MB-231; test: Cytotoxicity against human MDA-MB-231 cells assessed as cell growth at 10 uM after 48 hrs by SRB assay relative to control; details: MDA-MB-231, 48 h, read-out: Activity
Method in brief: (§1)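 First-stage NCI DTP one-dose screen against the 60 human tumour cell line panel. Compounds were tested at a single 10 μM level, and results are given as growth percentage.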

[2] = system: COLO 205; test: Cytotoxicity against human COLO205 cells assessed as cell growth at 10 uM after 48 hrs by SRB assay relative to control; details: COLO 205, 48 h, read-out: Activity
Method in brief: (§2)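 First-stage NCI-60 screen by the NCI Developmental Therapeutics Program. Each compound was tested once at a single concentration of 10 μM against the 60-cell-line panel. Growth percentage was reported for each cell line.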

[3] = system: RXF 393; test: Cytotoxicity against human RXF393 cells assessed as cell growth at 10 uM after 48 hrs by SRB assay relative to control; details: RXF 393, 48 h, read-out: Activity; method in brief: as §1
[4] = system: NCI-H226; test: Cytotoxicity against human NCI-H226 cells assessed as cell growth at 10 uM after 48 hrs by SRB assay relative to control; details: NCI-H226, 48 h, read-out: Activity; method in brief: as §1
[5] = system: K562; test: Cytotoxicity against human K562 cells assessed as cell growth at 10 uM after 48 hrs by SRB assay relative to control; details: K562, 48 h, read-out: Activity; method in brief: as §2
[6] = system: SK-OV-3; test: Cytotoxicity against human SKOV3 cells assessed as cell growth at 10 uM after 48 hrs by SRB assay relative to control; details: SK-OV-3, 48 h, read-out: Activity; method in brief: as §1
[7] = system: LOX IMVI; test: Cytotoxicity against human LOXIMVI cells assessed as cell growth at 10 uM after 48 hrs by SRB assay relative to control; details: read-out: Activity; method in brief: as §2
[8] = system: T47D; test: Cytotoxicity against human T47D cells assessed as cell growth at 10 uM after 48 hrs by SRB assay relative to control; details: read-out: Activity
Method in brief: (§3)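 NCI-60 one-dose screen run by NCI DTP: each cell line exposed to a single 10 µM dose, and percentage growth recorded against untreated growth.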

[9] = system: TK-10; test: Cytotoxicity against human TK10 cells assessed as cell growth at 10 uM after 48 hrs by SRB assay relative to control; details: TK-10, 48 h, read-out: Activity; method in brief: as §3
[10] = system: SF-268; test: Cytotoxicity against human SF268 cells assessed as cell growth at 10 uM after 48 hrs by SRB assay relative to control; details: SF-268, 48 h, read-out: Activity; method in brief: as §1
[11] = system: DU-145; test: Cytotoxicity against human DU145 cells assessed as cell growth at 10 uM after 48 hrs by SRB assay relative to control; details: DU-145, 48 h, read-out: Activity; method in brief: as §2
[12] = system: NCI-H522; test: Cytotoxicity against human NCI-H522 cells assessed as cell growth at 10 uM after 48 hrs by SRB assay relative to control; details: NCI-H522, 48 h, read-out: Activity; method in brief: as §1
[13] = system: HCT-116; test: Cytotoxicity against human HCT116 cells assessed as cell growth at 10 uM after 48 hrs by SRB assay relative to control; details: HCT-116, 48 h, read-out: Activity; method in brief: as §2
[14] = Cytotoxicity against human Hs578T cells assessed as cell growth at 10 uM after 48 hrs by SRB assay relative to control; details: Hs-578T, read-out: Activity; method in brief: as §2
[15] = system: M14; test: Cytotoxicity against human M14 cells assessed as cell growth at 10 uM after 48 hrs by SRB assay relative to control; details: M14, 48 h, read-out: Activity; method in brief: as §2
[16] = system: NCI-H460; test: Cytotoxicity against human NCI-H460 cells assessed as cell growth at 10 uM after 48 hrs by SRB assay relative to control; details: NCI-H460, 48 h, read-out: Activity; method in brief: as §1
[17] = system: UACC-257; test: Cytotoxicity against human UACC257 cells assessed as cell growth at 10 uM after 48 hrs by SRB assay relative to control; details: UACC-257, 48 h, read-out: Activity; method in brief: as §3
[18] = system: SNB-75; test: Cytotoxicity against human SNB75 cells assessed as cell growth at 10 uM after 48 hrs by SRB assay relative to control; details: SNB-75, 48 h, read-out: Activity; method in brief: as §3
[19] = system: OVCAR-8; test: Cytotoxicity against human OVCAR8 cells assessed as cell growth at 10 uM after 48 hrs by SRB assay relative to control; details: OVCAR-8, 48 h, read-out: Activity; method in brief: as §1
[20] = system: OVCAR-3; test: Cytotoxicity against human OVCAR3 cells assessed as cell growth at 10 uM after 48 hrs by SRB assay relative to control; details: OVCAR-3, 48 h, read-out: Activity; method in brief: as §1
[21] = system: A549; test: Cytotoxicity against human A549 cells assessed as cell growth at 10 uM after 48 hrs by SRB assay relative to control; details: A549, 48 h, read-out: Activity; method in brief: as §2
[22] = system: SK-MEL-2; test: Cytotoxicity against human SK-MEL-2 cells assessed as cell growth at 10 uM after 48 hrs by SRB assay relative to control; details: SK-MEL-2, 48 h, read-out: Activity; method in brief: as §1
[23] = system: UO-31; test: Cytotoxicity against human UO31 cells assessed as cell growth at 10 uM after 48 hrs by SRB assay relative to control; details: UO-31, 48 h, read-out: Activity; method in brief: as §3
[24] = system: HCT-15; test: Cytotoxicity against human HCT15 cells assessed as cell growth at 10 uM after 48 hrs by SRB assay relative to control; details: HCT-15, 48 h, read-out: Activity; method in brief: as §2
[25] = system: HOP-92; test: Cytotoxicity against human HOP92 cells assessed as cell growth at 10 uM after 48 hrs by SRB assay relative to control; details: HOP-92, 48 h, read-out: Activity; method in brief: as §2
[26] = system: NCI-H23; test: Cytotoxicity against human NCI-H23 cells assessed as cell growth at 10 uM after 48 hrs by SRB assay relative to control; details: NCI-H23, 48 h, read-out: Activity; method in brief: as §1
[27] = system: SF-295; test: Cytotoxicity against human SF295 cells assessed as cell growth at 10 uM after 48 hrs by SRB assay relative to control; details: SF-295, 48 h, read-out: Activity; method in brief: as §1
[28] = system: A498; test: Cytotoxicity against human A498 cells assessed as cell growth at 10 uM after 48 hrs by SRB assay relative to control; details: A498, 48 h, read-out: Activity; method in brief: as §2
[29] = system: SF-539; test: Cytotoxicity against human SF539 cells assessed as cell growth at 10 uM after 48 hrs by SRB assay relative to control; details: SF-539, 48 h, read-out: Activity; method in brief: as §1
[30] = system: SK-MEL-5; test: Cytotoxicity against human SK-MEL-5 cells assessed as cell growth at 10 uM after 48 hrs by SRB assay relative to control; details: SK-MEL-5, 48 h, read-out: Activity; method in brief: as §1
[31] = system: MDA-MB-435; test: Cytotoxicity against human MDA-MB-435 cells assessed as cell growth at 10 uM after 48 hrs by SRB assay relative to control; details: MDA-MB-435, 48 h, read-out: Activity; method in brief: as §1
[32] = system: ACHN; test: Cytotoxicity against human ACHN cells assessed as cell growth at 10 uM after 48 hrs by SRB assay relative to control; details: read-out: Activity; method in brief: as §2

| SMILES | growth at 10 µM [1] [%] | growth at 10 µM [2] [%] | growth at 10 µM [3] [%] | growth at 10 µM [4] [%] | growth at 10 µM [5] [%] | growth at 10 µM [6] [%] | growth at 10 µM [7] [%] | growth at 10 µM [8] [%] | growth at 10 µM [9] [%] | growth at 10 µM [10] [%] | growth at 10 µM [11] [%] | growth at 10 µM [13] [%] | growth at 10 µM [14] [%] | growth at 10 µM [15] [%] | growth at 10 µM [16] [%] | growth at 10 µM [17] [%] | growth at 10 µM [18] [%] | growth at 10 µM [19] [%] | growth at 10 µM [20] [%] | growth at 10 µM [21] [%] | also measured |
| --- | --- | --- | --- | --- | --- | --- | --- | --- | --- | --- | --- | --- | --- | --- | --- | --- | --- | --- | --- | --- | --- |
| O=C1c2ccccc2C(=O)c2c1cc(Cl)c1nsnc21 | -23.4 | 99.1 | 71.9 | 100 | 2.44 | 109 | 10.2 | -54.6 | 134 | 37 | 97 | 48.1 | 72.5 | 103 | 100 | 76.1 | 85.2 | -4.57 | 49.9 | 103 | growth at 10 µM [12]: 89.5%; growth at 10 µM [22]: 0.21%; growth at 10 µM [23]: 80.2%; growth at 10 µM [24]: 96.8%; growth at 10 µM [25]: -52.2%; growth at 10 µM [26]: 75%; growth at 10 µM [27]: 109%; growth at 10 µM [28]: 93.8%; growth at 10 µM [29]: 109%; growth at 10 µM [30]: 72.5% |
| COc1ccc(Sc2cc3c(c4nsnc24)C(=O)c2ccccc2C3=O)cc1 | 87.6 | 112 | 109 | 79.5 | 92 | 106 | 90.2 | 89.7 | 136 | 94.8 | 112 | 94.6 | 96.7 | 92.9 | 107 | 118 | 79 | 99.5 | 110 | 103 | growth at 10 µM [12]: 95.7%; growth at 10 µM [22]: 99.2%; growth at 10 µM [23]: 68.3%; growth at 10 µM [24]: 109%; growth at 10 µM [25]: 91.4%; growth at 10 µM [26]: 89.1%; growth at 10 µM [28]: 84.8%; growth at 10 µM [31]: 119%; growth at 10 µM [29]: 93.5%; growth at 10 µM [30]: 106%; growth at 10 µM [32]: 102% |
| O=C1c2ccccc2C(=O)c2c1ccc1nsnc21 | -17.3 | 112 | 20.1 | 97.8 | 49.6 | 101 | -50.6 | -45.5 | 97 | 16.3 | 40.8 | -50 | 7.4 | 74.5 | 77.4 | -83.1 | 79 | -10.1 | -15.5 | 104 | growth at 10 µM [22]: -73.2%; growth at 10 µM [23]: -79.3%; growth at 10 µM [24]: 1.48%; growth at 10 µM [26]: 16.1%; growth at 10 µM [27]: 126%; growth at 10 µM [28]: 130%; growth at 10 µM [31]: -87.9%; growth at 10 µM [29]: -47.1%; growth at 10 µM [30]: 8.52%; growth at 10 µM [32]: -94.3% |

From ChEMBL document CHEMBL3621107, “Ring fusion strategy for synthesis and lead optimization of sulfur-substituted anthra[1,2-c][1,2,5]thiadiazole-6,11-dione derivatives as promising scaffold of antitumor agents” (Eur J Med Chem, 2015)
